Ecoli tolC: growth inhibitors of E. coli tolC mutant, primary screen, strain BW25113 ΔtolC::kan, 384-well; OD615; growth inhibition, % at 10 µM (by protocol); hit rate 2.2% among 65,000; AID 573, 2007;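 active = growth inhibition at or above a cutoff equal to the mean over every tested compound plus 3 SD, cut at about 60% in these data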;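 also: growth measured after 20 h incubation at 37 °C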
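System: E. coli ΔtolC::kan strain BW25113; Buffer or medium: LB broth supplemented with 50 µg/mL kanamycin; Compound: 10 µM final, single dose; Incubation: bacterial growth with compound for 20 h at 37 °C; Signal: A615 absorbance measurement; Evaluation: growth inhibition in percent.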
CYP2C19 inh: blockers of cytochrome P450 2C19 activity – biochemical, luminescence, ADME assay, primary screen | inhibition, % at 5 µM | CYP2C19 Supersomes, luciferin-H EGE luminescence, 30 min | P33261 | hit rate 21% among 96,000 | AID 778, 2007;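 active = CYP2C19 inhibition above a set limit at 5 µM in the primary screen, cut at about 50% in these data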
Target sequence (P33261 whole entry, looked up): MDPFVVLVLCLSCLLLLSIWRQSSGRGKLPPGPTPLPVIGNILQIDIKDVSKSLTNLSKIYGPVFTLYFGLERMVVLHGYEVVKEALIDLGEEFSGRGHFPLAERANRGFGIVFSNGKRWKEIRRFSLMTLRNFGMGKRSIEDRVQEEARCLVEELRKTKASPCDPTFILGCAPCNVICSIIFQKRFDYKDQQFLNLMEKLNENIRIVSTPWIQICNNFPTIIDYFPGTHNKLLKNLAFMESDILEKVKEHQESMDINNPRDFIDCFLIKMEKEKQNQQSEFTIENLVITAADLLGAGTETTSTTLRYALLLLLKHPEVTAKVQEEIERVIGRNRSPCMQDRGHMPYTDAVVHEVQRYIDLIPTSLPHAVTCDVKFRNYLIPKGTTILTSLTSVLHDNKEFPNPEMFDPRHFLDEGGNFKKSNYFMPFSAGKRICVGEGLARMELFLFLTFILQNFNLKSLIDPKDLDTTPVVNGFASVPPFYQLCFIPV
CYP2C9 act: human CYP2C9 activators, primary screen, biochemical, luminescence | recombinant CYP2C9, luciferin-H conversion; hits give high values; factor 1 = untreated enzyme, 0 = blocked | hit rate 1.4% among 96,000 | activation factor at 5 µM;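 active = activation factor of 2 or more for CYP2C9 at a 5 µM dose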
CYP2C9 inhib: blockers of cytochrome P450 2C9 activity – biochemical, luminescence, ADME assay, primary screen. P11712. CYP2C9 Supersomes, luciferin-H conversion. inhibition, % at 5 µM. hit rate 20% among 96,000;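 active = blocking of liver enzyme CYP2C9 beyond about 50% at 5 µM, limit read from the data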
CYP2C19 activ: human CYP2C19 activators, primary screen, biochemical, luminescence; Cytochrome P450 2C19 (Homo sapiens), P33261; recombinant CYP2C19, luciferin-H EGE luminescence; hits give high values; 0 = fully inhibited enzyme, 1 = untreated enzyme; activation factor at 5 µM; 96,000 tested, under 10 active; AID 1025, 2008;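 active = activation factor of at least 2 at 5 µM in the primary screen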
E coli WT exp: growth inhibitors of wild-type E. coli, primary screen, strain BW25113, expanded library, OD600; OD600 absorbance; growth inhibition, % at 100 µM; hit rate 0.15% among 98,000; AID 710, 2007;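 active = growth inhibition above about 50% at one test dose, limit read from the data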;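 also: growth measured after 20 h incubation at 37 °C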
Of the large screens only hits and unclear results are named; the others gave an inactive call. Most compounds without a hit are left out; they make up all but 29% or so of the library.

Cc1cc(C)n(C(C[N+](=O)[O-])c2ccc(Cl)cc2)n1 (stereo unspecified)	CYP2C19 inh 76, CYP2C9 inhib 58, E coli WT exp 100 (no result: Ecoli tolC)
c1ccc(-c2nnc(Cn3c4ccccc4c4nc5ccccc5nc43)o2)cc1	none (no result: CYP2C19 inh, CYP2C9 act, CYP2C9 inhib, CYP2C19 activ, E coli WT exp)
O=C(NCc1ccco1)c1cnc2ccccn2c1=O	CYP2C9 inhib 55
COc1ccc(O)c(CN2CCN(C/C=C/c3ccccc3)CC2)c1	none
C=CCCC(=O)Nc1nc(C)c(-c2csc(Nc3cccc(OC)c3)n2)s1	none (no result: Ecoli tolC)
COC(=O)C1=C(C)NC(=O)NC1c1cccc(OC)c1OCc1ccccc1 (stereo unspecified)	CYP2C9 inhib 77 (no result: Ecoli tolC)
CCOC(=O)CCc1c(C)n(CC)c2cc(-c3ccccc3OC)nn2c1=O	none
O=C(Nc1ccccc1C(=O)NCC1CCCO1)c1ccc(Cl)cc1Cl (stereo unspecified)	none (no result: Ecoli tolC)
Cc1cc2oc(=O)c3c(c2cc1OC(=O)c1ccco1)CCCC3	none
CCn1cc(Br)c(C(=O)Nc2ccc(Cl)cc2Cl)n1	CYP2C19 inh 74 (no result: Ecoli tolC)
COc1ccc(NC(=O)CSc2n[nH]c(N)n2)c([N+](=O)[O-])c1	none (no result: Ecoli tolC)
COc1ccc(-c2cc(C(F)(F)F)nc(SCCC(=O)N3CCOCC3)n2)cc1	none
Cc1ccc2c(c1)N(C(=O)c1ccco1)C(C)(C)c1ssc(=S)c1-2	CYP2C9 inhib 54 (no result: Ecoli tolC)
Cc1ccccc1S(=O)(=O)Nc1nc2ccccc2nc1NCCO	CYP2C9 inhib 100 (no result: Ecoli tolC)
CC1CCCCN1C(=O)C1CC(c2ccc(F)cc2)=NO1 (stereo unspecified)	none
COC(=O)CSc1ncnc2c1sc1nc(N3CCOCC3)c3c(c12)CCCC3	none (no result: Ecoli tolC)
O=C(C1CCC1)N1CCc2cc(S(=O)(=O)NCCN3CCN(c4ccccc4F)CC3)ccc21	CYP2C9 inhib 59
Cc1cccc(C2=N/C(=C\c3cccnc3)C(=O)O2)c1	none (no result: Ecoli tolC)
COC(=O)c1c(NC(=O)c2c(-c3ccccc3Cl)noc2C)sc2c1CCC2	CYP2C19 inh 74.1, CYP2C9 inhib 98.4 (no result: Ecoli tolC)
COc1ccc(NC(=O)CCN2C(=O)C3CC=C(Cl)CC3C2=O)cc1 (stereo unspecified)	none (no result: CYP2C19 inh, CYP2C9 act, CYP2C9 inhib, CYP2C19 activ, E coli WT exp)
COc1ccc(OC)c(C2=Nn3c(nnc3-c3ccco3)SC2)c1	CYP2C19 inh 85, CYP2C9 inhib 69
COc1ccc(-c2c/c(=N\c3nc(-c4ccccc4)c(C)s3)c3ccccc3o2)cc1O	CYP2C9 inhib 93.3 (no result: Ecoli tolC)
COC1(c2cc(-c3ccccc3)nc(N)n2)CCCCC1	CYP2C19 inh 53
CCCCCc1nc(N)c(C#N)c(-c2ccco2)c1CCCC	none (no result: Ecoli tolC)
CCc1ccc2[nH]c(=O)c(CN(CCCN3CCOCC3)C(=O)Nc3cccc(Cl)c3)cc2c1	none
O=C(CSc1nnc(Cc2ccccc2)o1)NC1CCCCC1	CYP2C19 inh 52
Cn1c(=O)c2c(nc(SC3C(=O)CC(C)(C)CC3=O)n2C)n(C)c1=O	none (no result: E coli WT exp)
Cc1cccc(OCc2nnc(SCc3nc4ccccc4c(=O)[nH]3)o2)c1	CYP2C19 inh 54
COc1ccc(F)cc1S(=O)(=O)NC1CCCCCC1	none
CCCCNC(=O)C(=O)NC(C)CCc1ccccc1 (stereo unspecified)	none (no result: Ecoli tolC)
Cc1ccc2nc(NC(=O)CN(C)S(=O)(=O)c3ccc(Br)s3)sc2c1	Ecoli tolC 81
CCCCOc1ccc(CNC(=O)NS(=O)(=O)c2ccc(OCC)cc2)cc1	CYP2C9 inhib 86 (no result: Ecoli tolC)
COc1ccc(C(=O)N2c3cc4c(cc3C(C)=CC2(C)C)OCO4)cc1	Ecoli tolC 73.7, CYP2C19 inh 91.5, CYP2C9 inhib 95.4
COc1ccc(C2/C(=C(\O)c3cc(C)ccc3C)C(=O)C(=O)N2CCN(C)C)cc1OC (stereo unspecified)	none
COc1ccccc1NC(=O)c1oc2ccccc2c1NC(=O)c1ccco1	none
C=CCn1c(SCC(N)=O)nnc1-c1cccc(Br)c1	none
CCOc1ccc(-c2n[nH]c(C)c2Oc2ccccc2OC)c(O)c1	Ecoli tolC 95, CYP2C19 inh 99, CYP2C9 inhib 89
C=CCn1c(SCc2nc3ccccc3[nH]2)nnc1-c1ccncc1	CYP2C19 inh 93.2
CCOC(=O)CSc1nc(N)c2c3c(sc2n1)CCCC3	CYP2C9 inhib 62
Cc1cccc(-n2nc3c(c2NC(=O)c2ccc(S(=O)(=O)N4CCOCC4)cc2)CSC3)c1C	none
Cc1ccc(-n2c(SCc3cc(=O)n4ccsc4n3)nnc2-c2cccnc2)c(C)c1	none
OCCSc1c(F)c(SCCO)c(SCCO)c(F)c1SCCO	CYP2C9 inhib 70
COc1ccc(NC2c3ccccc3C(=O)N2c2cccnc2)cc1Cl (stereo unspecified)	CYP2C19 inh 81, CYP2C9 inhib 58
CCOC(=O)N1CCN(C(=O)C(CC)n2nc(C)c3sc4ccccc4c3c2=O)CC1 (stereo unspecified)	CYP2C9 inhib 58
C/C(CC(=O)Nc1ccc(Cl)c(Cl)c1)=N\NC(N)=S	CYP2C19 inh 71.9 (no result: Ecoli tolC)
CCOc1ccc(Br)cc1/C(C)=N\NC1=NCCN1	none (no result: Ecoli tolC)
COc1cccc(Nc2nc(-c3sc(NC(=O)CC(C)C)nc3C)cs2)c1	CYP2C19 inh 83.7, CYP2C9 inhib 85.6 (no result: Ecoli tolC)
O=C(NCCc1ccc(Cl)cc1)C1CCN(S(=O)(=O)c2ccc(-n3cnnn3)cc2)CC1	none
Cn1c(SCC(=O)c2ccc(-c3ccccc3)cc2)nnc1-c1ccco1	CYP2C19 inh 68, CYP2C9 inhib 56
Cc1cc2c(=O)n(CC(=O)NCC(=O)N3CCN(Cc4ccccc4)CC3)cnc2s1	CYP2C9 inhib 52
CC1CN(S(=O)(=O)c2ccc(C(=O)Nc3nnc(-c4ccc5c(c4)CCCC5)o3)cc2)CC(C)O1 (stereo unspecified)	Ecoli tolC 96.7
CCn1c(Cc2ccccc2)nnc1SCC(=O)Nc1nc2ccccc2s1	none
Cc1c(O)ccc(C(=O)COc2ccccc2F)c1O	CYP2C19 inh 69
CN(C)c1ccc(/C=C/c2ccncc2)cc1	CYP2C19 inh 98.0, CYP2C9 inhib 78.5
COC(=O)C(C)(C(=O)OC)c1ccccc1[N+](=O)[O-]	none (no result: Ecoli tolC)
O=C1NC2=C(CCc3ccccc32)C(c2ccc(Br)cc2)N1 (stereo unspecified)	CYP2C19 inh 65, CYP2C9 inhib 54 (no result: Ecoli tolC)
CCCCNc1nc(-c2ccccc2)nc(-n2ccnc2)n1	CYP2C19 inh 85.7, CYP2C9 inhib 85.2 (no result: Ecoli tolC)
O=C(NCc1cccnc1)c1cccc2c1C(=O)N(Cc1cccnc1)C2	CYP2C19 inh 76 (no result: Ecoli tolC)
CN(C)S(=O)(=O)c1cccc(NC(=O)COC(=O)CCc2nc3ccccc3s2)c1	none (no result: Ecoli tolC)
Cc1cc(C)nc(SCC(=O)c2ccc([N+](=O)[O-])cc2)n1	CYP2C19 inh 92 (no result: Ecoli tolC)
Cc1ccc(S(=O)(=O)N2CCCC2C(=O)Nc2ccc(O)cc2)cc1 (stereo unspecified)	none
O=C(Nc1ccccc1-c1nnc(SCc2ccccc2Cl)o1)c1ccccc1	CYP2C9 inhib 55 (no result: Ecoli tolC)
CC1(C)Cc2c(c(N3CCCC3)nc3sc4c(N5CCN(CCO)CC5)ncnc4c23)CO1	Ecoli tolC 65 (no result: CYP2C19 inh, CYP2C9 act, CYP2C9 inhib, CYP2C19 activ)
O=C(CSc1nnc(Cc2ccccc2)o1)NC1CC2CCC1C2 (stereo unspecified)	CYP2C19 inh 52
O=C1NC(c2ccccc2)=C(c2nc3ccccc3s2)C(c2ccc(O)cc2)N1 (stereo unspecified)	none (no result: Ecoli tolC)

Screening results (PubChem BioAssay)
